Experimental data published in article PMC5885750 (Bioorganic & medicinal chemistry letters, 2018).

What was measured:
[1] = target: T1, Heptosyltransferase I (HepI) (Escherichia coli, UniProt P24173); assay: Kinetic characterization of inhibition mechanism; format: biochemical
Outline: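 Rates at rising inhibitor levels fitted to a mixed (noncompetitive) equation with Ks, Ki and α. α marks preference for free enzyme (>1), ternary complex (<1) or neither (=1). It is judged from whether Km rises, falls or stays unchanged as inhibitor increases. ODLA acceptor was varied in the ODLA series.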

[2] = target: T1, Heptosyltransferase I (HepI); assay: Inhibition of HepI catalysis with substrates ODLA and ADP-Heptose; format: biochemical

T1 sequence (P24173 whole entry): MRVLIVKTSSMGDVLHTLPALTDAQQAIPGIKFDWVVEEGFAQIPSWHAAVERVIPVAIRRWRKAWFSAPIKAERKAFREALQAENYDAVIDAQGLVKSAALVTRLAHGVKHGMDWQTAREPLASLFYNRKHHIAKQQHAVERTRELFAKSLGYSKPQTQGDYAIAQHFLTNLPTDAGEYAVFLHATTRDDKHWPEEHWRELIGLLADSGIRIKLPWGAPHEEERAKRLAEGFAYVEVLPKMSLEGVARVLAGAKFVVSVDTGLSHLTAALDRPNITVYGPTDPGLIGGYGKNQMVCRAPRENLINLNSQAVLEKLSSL

SMILES | kcat ADP-Heptose ([1]; [Inhibitor] 10 μM) [s⁻¹] | kcat ODLA ([1]; [Inhibitor] 10 μM) [s⁻¹] | kcat ADP-Heptose ([1]; [Inhibitor] 100 μM) [s⁻¹] | kcat ODLA ([1]; [Inhibitor] 100 μM) [s⁻¹] | kcat ADP-Heptose ([1]; [Inhibitor] 1000 μM) [s⁻¹] | kcat ODLA ([1]; [Inhibitor] 1000 μM) [s⁻¹] | type of inhibition against ODLA ([1]; acceptor substrate ODLA varied) | α (preference for free enzyme or ES complex) ([1]; against ADP-Heptose, α<1 = prefers ES complex) | type of inhibition against ADP-Heptose ([1]; donor substrate ADP-Heptose varied) | inhibition of HepI activity (in words) [2]
CCCC/C=C/CO[C@@H]1O[C@H](CO)[C@@H](O)[C@H](O)[C@H]1O [Compound 7, hexene-β-D-glucopyranoside] | 2.8 ± 0.3 | 1.4 ± 0.03 | 1.6 ± 0.1 | 1.3 ± 0.004 | 0.76 ± 0.08 | 0.9 ± 0.2 | uncompetitive inhibition | < 1 | noncompetitive (mixed-competitive) inhibition | –
CCCCCCCCO[C@@H]1O[C@H](CO)[C@@H](O)[C@H](O)[C@H]1O [n-Octyl-β-D-glucopyranoside] | – | – | – | – | – | – | – | – | – | small degree of inhibition
